Measurements taken from ChEMBL document CHEMBL1128394, “Hydroxamic acids as potent inhibitors of endothelin-converting enzyme from human bronchiolar smooth muscle” (J Med Chem, 1995).
“And” between values parts separate entries of the source, which are not always exact repeats. Equal values may be shown once. Residues, ends and D or L forms follow the SMILES beside them. *: point of attachment. Cbz = O=C(OCc1ccccc1)*; NHOH = ON*

Key:
Thermolysin = molecular target: T1, Thermolysin (Bacillus thermoproteolyticus, UniProt P00800); test: Inhibitory activity against thermolysin with 0.5 uM [Leu5]-enkephalin (NEN)
T1 sequence (P00800 whole entry): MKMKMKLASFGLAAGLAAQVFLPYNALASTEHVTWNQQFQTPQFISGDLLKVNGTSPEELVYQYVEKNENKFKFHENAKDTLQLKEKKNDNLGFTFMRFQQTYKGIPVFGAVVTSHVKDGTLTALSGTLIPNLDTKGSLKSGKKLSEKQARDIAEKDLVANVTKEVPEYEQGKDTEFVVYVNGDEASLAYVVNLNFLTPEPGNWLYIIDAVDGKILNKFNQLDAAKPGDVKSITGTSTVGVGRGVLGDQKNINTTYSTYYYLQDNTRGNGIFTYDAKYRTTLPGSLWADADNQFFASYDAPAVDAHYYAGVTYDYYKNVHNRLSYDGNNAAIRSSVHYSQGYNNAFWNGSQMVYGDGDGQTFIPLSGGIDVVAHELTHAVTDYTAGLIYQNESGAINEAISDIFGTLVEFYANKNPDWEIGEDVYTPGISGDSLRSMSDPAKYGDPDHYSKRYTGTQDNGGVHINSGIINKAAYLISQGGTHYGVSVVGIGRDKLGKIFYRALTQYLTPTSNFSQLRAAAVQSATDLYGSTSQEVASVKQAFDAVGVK
Summary of the method: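 Thermolysin preincubated 15 min with inhibitor. Substrate 0.5 μM [3,5-3H-Tyr1][Leu]enkephalin. Reaction ran 10 min at 20 °C in 50 mM Tris-Cl pH 7.5.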

Neprilysin [1] = molecular target: T2, Neprilysin (Oryctolagus cuniculus, UniProt P08049); test: Inhibitory activity against Leu-enkeph of Neutral endopeptidase
T2 sequence (P08049 whole entry): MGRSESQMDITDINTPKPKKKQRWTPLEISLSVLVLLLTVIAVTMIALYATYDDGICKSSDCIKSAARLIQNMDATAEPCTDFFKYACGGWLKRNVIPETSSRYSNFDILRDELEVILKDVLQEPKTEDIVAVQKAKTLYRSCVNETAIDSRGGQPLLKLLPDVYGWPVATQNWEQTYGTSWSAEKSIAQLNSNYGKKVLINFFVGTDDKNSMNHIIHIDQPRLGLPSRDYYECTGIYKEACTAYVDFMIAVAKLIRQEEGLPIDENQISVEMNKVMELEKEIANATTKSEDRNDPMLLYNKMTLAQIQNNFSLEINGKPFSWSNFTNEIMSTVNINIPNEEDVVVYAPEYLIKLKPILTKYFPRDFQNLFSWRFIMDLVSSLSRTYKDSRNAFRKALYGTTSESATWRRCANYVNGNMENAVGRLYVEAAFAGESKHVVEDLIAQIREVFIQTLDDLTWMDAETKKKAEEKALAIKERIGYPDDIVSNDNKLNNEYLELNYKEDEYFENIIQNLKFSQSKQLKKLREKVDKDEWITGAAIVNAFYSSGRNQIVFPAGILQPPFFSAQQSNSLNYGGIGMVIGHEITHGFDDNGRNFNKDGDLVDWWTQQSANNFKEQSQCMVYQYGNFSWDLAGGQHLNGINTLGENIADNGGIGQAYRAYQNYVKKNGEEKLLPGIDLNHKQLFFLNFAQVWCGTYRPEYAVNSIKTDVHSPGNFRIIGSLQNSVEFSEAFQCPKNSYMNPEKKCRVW
Summary of the method: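 Soluble rabbit kidney neutral endopeptidase preincubated 15 min with inhibitor. Tritiated [Leu]enkephalin as substrate. Reaction ran 10 min at 20 °C in 50 mM Tris-Cl pH 7.5.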

[2] = molecular target: T3, Endothelin-converting enzyme 1 (Homo sapiens, UniProt P42892); test: Inhibitory activity against human bronchiolar smooth muscle Endothelin-converting enzyme 1; format: tissue-based, Muscle tissue
T3 sequence (P42892 whole entry): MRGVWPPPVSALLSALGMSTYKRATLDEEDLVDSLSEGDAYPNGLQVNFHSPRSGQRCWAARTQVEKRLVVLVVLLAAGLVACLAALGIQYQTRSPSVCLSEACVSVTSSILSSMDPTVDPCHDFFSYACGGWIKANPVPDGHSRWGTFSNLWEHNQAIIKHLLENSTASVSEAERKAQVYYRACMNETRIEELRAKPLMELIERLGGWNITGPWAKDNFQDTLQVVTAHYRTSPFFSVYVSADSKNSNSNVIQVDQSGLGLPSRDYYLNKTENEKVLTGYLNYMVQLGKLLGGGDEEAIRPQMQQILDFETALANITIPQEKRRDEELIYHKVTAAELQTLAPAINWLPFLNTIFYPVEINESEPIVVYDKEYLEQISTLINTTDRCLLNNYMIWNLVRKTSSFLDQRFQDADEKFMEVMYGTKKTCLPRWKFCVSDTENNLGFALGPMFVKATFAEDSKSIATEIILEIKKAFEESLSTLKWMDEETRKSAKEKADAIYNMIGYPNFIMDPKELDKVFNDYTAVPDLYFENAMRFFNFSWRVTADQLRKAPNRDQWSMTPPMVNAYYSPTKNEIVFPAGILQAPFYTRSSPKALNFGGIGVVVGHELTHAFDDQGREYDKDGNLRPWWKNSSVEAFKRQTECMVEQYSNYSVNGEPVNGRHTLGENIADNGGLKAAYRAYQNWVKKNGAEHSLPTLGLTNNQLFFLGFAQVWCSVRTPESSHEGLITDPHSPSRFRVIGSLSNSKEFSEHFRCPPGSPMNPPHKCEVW
Summary of the method: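 Enzyme purified from cultured human bronchiolar smooth muscle cell membranes (octyl glucoside solubilization, ion exchange, gel filtration). Preincubated 30 min at 37 °C with inhibitor (in DMSO), then 3 μM human big ET-1 (final) added. Run 4–5 h at 37 °C in 50 mM Na-MOPS pH 7.2, 150 mM NaCl, 30 μM CaCl2, amastatin, PMSF. Stopped with EDTA. ET-1 quantified by reverse-phase HPLC with fluorescence.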

Neprilysin [3] = molecular target: T2, Neprilysin; test: Inhibitory activity against big ET-1 of Neutral endopeptidase
Summary of the method: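 Soluble rabbit kidney neutral endopeptidase, run under the same conditions as the ECE assay: 30 min inhibitor preincubation at 37 °C, 3 μM human big ET-1, 4–5 h at 37 °C, pH 7.2 Na-MOPS buffer with NaCl and CaCl2. ET-1 formed was measured by reverse-phase HPLC with fluorescence detection. IC50 by least-squares curve fit.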

| IC50 (Thermolysin) | IC50 (Neprilysin [1]) | IC50 [2] | IC50 (Neprilysin [3]) | Structure (SMILES) |
| --- | --- | --- | --- | --- |
|  | 30 nM | 190 nM | 270 nM | CC(C)C(CC(=O)NO)C(=O)NCCC(=O)O (stereo not given) |
|  |  | 6500 nM |  | CC(C)C(CC(N)=O)C(=O)NCCC(=O)O (stereo not given) |
| 5 nM | 0.03 nM | 0.25 nM | 0.07 nM | CC(C)CC(C(=O)NO)C(=O)NC(Cc1c[nH]c2ccccc12)C(=O)O (stereo not given) |
| 1900 nM | 2 nM | 0.01 nM | 1 nM | CC(C)C(C(=O)NO)C(=O)NCCC(=O)O (stereo not given) |
|  |  | > 10000 nM |  | CC(C)C(CC(=O)NOCc1ccccc1)C(=O)NC(CC(N)=O)C(N)=O (stereo not given) |
|  | 170 nM | 150 nM | 750 nM | CC(C)C(CC(=O)NO)C(=O)NC(CC(N)=O)C(=O)O (stereo not given) |
|  |  | 3000 nM |  | O=C(O)CCNC(=O)CC(=O)NO |
|  |  | 3000 nM |  | CC(C)C(CC(=O)NO)C(=O)NC(CC(N)=O)C(N)=O (stereo not given) |
|  | 950 nM | 500 nM | 1000 nM | CC(C)C(CNO)C(=O)NC(Cc1c[nH]c2ccccc12)C(=O)O (stereo not given) |
|  | 3 nM | 6.8 nM | 8 nM | CC(C)C(C(=O)NO)C(=O)NCC(=O)O (stereo not given) |

Continued, compound first:

| Structure (SMILES) | IC50 (Thermolysin) | IC50 (Neprilysin [1]) | IC50 [2] | IC50 (Neprilysin [3]) |
| --- | --- | --- | --- | --- |
| CC(C)C[C@H](C(=O)NO)C(=O)N[C@@H](C)C(=O)NCC(N)=O | 175 nM | 2 nM | 11 nM | 40 nM |
| CC(C)C(CC(=O)NO)C(=O)NC(Cc1c[nH]c2ccccc12)C(=O)O (stereo not given) | 2000 nM | 5 nM and 18 nM | 17 nM and 40 nM | 30 nM and 40 nM |
| CC(C)C(C(=O)NO)C(=O)NC(CC(N)=O)C(=O)O (stereo not given) |  | 1 nM | 3 nM | 20 nM |
| CC(C)C[C@H](NP(=O)(O)O[C@@H]1O[C@@H](C)[C@H](O)[C@@H](O)[C@H]1O)C(=O)N[C@@H](Cc1c[nH]c2ccccc12)C(=O)O [PHOSPHORAMIDON] | 33 nM | 6 nM |  | 2 nM |
| O=C(O)CNC(=O)C(CS)Cc1ccccc1 (stereo not given) [THIORPHAN] |  |  | 8 nM |  |
| C[C@H](NC(=O)[C@@H](CC(=O)NO)Cc1ccccc1)C(=O)O [KELATORPHAN] | 3 nM | 1 nM | 8 nM | 8 nM |
| CC(C)C(C(=O)NO)C(=O)NC(Cc1c[nH]c2ccccc12)C(=O)O (stereo not given) | 5 nM | 0.4 nM | 0.2 nM | 0.03 nM |
| CCCCC[C@H](CC(=O)NO)C(=O)N[C@H](C(=O)N1CCC[C@H]1CO)C(C)C [ACTINONIN] |  |  | 4000 nM | 8200 nM |
| CC(C)CC(C(=O)NOCc1ccccc1)C(=O)NC(Cc1c[nH]c2ccccc12)C(N)=O (stereo not given) |  |  | 10000 nM |  |
| CC(C)C(C(=O)NO)C(=O)NC(Cc1c[nH]c2ccccc12)C(N)=O (stereo not given) | 9 nM | 2 nM | 1.2 nM | 3 nM |
| CC(C)CC(C(=O)NO)C(=O)NC(Cc1c[nH]c2ccccc12)C(N)=O (stereo not given) | 2 nM | 2 nM | 4.8 nM | 7 nM |
| CC(C)C[C@H](NC(=O)[C@@H]1CCCN1C(=O)OCc1ccccc1)C(=O)NCC(=O)NO (Cbz-Pro-Leu-Gly-{NHOH}) |  |  | 33000 nM | 2300 nM |
